From ChEMBL document CHEMBL1641423, “Novel gratisin derivatives with high antimicrobial activity and low hemolytic activity” (Bioorg Med Chem Lett, 2011) come the findings set out here.

In brackets after ≈: the same amount, converted by molar mass. Where a SMILES comes first, the peptide text is derived from it. [ ]: non-standard residue; d: D form. Orn = NCCC[C@H](N)C(=O)O

One data set relates to Bacillus subtilis. Put plainly: Antibacterial activity against Bacillus subtilis NBRC 3513 after overnight incubation by medium dilution method. The class given is functional. In outline: (§1)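 MIC by medium dilution with an inoculum of 10⁶ organisms per ml. Value is the minimum inhibitory concentration.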
Data set [1] can be described thus: Cytotoxicity against human RBC assessed induction of hemolysis at […] after 30 mins microtiter plate reader analysis. Format: cell-based. To be noted: erythrocyte, 0.5 h.
For a further data set, the system named is Escherichia coli. Nature of the data set: Antibacterial activity against Escherichia coli NBRC l2734 after overnight incubation by medium dilution method. Format: functional. Summed up:
as §1

The test system of the next data set is Priestia megaterium. Nature of the data set: Antibacterial activity against Bacillus megaterium ATCC 19213 after overnight incubation by medium dilution method. Format: functional. In outline: as §1
For data set [2], the system named is Staphylococcus epidermidis. Nature of the data set: Antibacterial activity against Staphylococcus epidermidis NBRC 12993 after overnight incubation by medium dilution method. The class given is functional. Summed up:
as §1

For a further data set, the system named is Pseudomonas aeruginosa. Nature of the data set: Antibacterial activity against Pseudomonas aeruginosa NBRC 3080 after overnight incubation by medium dilution method. Format: functional. In outline:
as §1

In another data set the test system is Staphylococcus aureus. Nature of the data set: Antibacterial activity against Staphylococcus aureus NBRC 12732 after overnight incubation by medium dilution method. The class given is functional. Summed up: as §1

The MIC is the least concentration at which growth counts as inhibited. Low values mean inhibition by little substance, high ones a need for much substance.

On to `CC(C)C[C@@H]1NC(=O)[C@H](CCCN)NC(=O)[C@H](C)NC(=O)[C@@H](Cc2ccc(O)cc2)NC(=O)[C@@H]2CCCN2C(=O)[C@@H](Cc2ccccc2)NC(=O)[C@H](CC(C)C)NC(=O)[C@H](CCCN)NC(=O)[C@H](C)NC(=O)[C@@H](Cc2ccc(O)cc2)NC(=O)[C@@H]2CCCN2C(=O)[C@@H](Cc2ccccc2)NC1=O`, for which the MIC is 12.5 µg/mL (≈ 8.85 µM) in the data set on Bacillus subtilis; over 100 µg/mL with Escherichia coli; 12.5 µg/mL (≈ 8.85 µM) with Priestia megaterium; 25 µg/mL (≈ 17.7 µM) in data set [2]; over 100 µg/mL with Pseudomonas aeruginosa; 6.25 µg/mL (≈ 4.43 µM) in the data set with Staphylococcus aureus. In addition, the Activity result in data set [1] is on record as “Non-toxic”.

With `CC(C)C[C@@H]1NC(=O)[C@H](C)NC(=O)[C@H](C(C)C)NC(=O)[C@@H](Cc2ccc(O)cc2)NC(=O)[C@@H]2CCCN2C(=O)[C@@H](Cc2ccccc2)NC(=O)[C@H](CC(C)C)NC(=O)[C@H](C)NC(=O)[C@H](C(C)C)NC(=O)[C@@H](Cc2ccc(O)cc2)NC(=O)[C@@H]2CCCN2C(=O)[C@@H](Cc2ccccc2)NC1=O`, the minimal inhibitory concentration (MIC) (against Bacillus subtilis; with Escherichia coli; against Priestia megaterium; in data set [2]; with Pseudomonas aeruginosa; in the data set on Staphylococcus aureus) was over 50 µg/mL throughout. The Activity entry in data set [1] is given as “Non-toxic”.

With `CC(C)[C@@H]1NC(=O)[C@@H](Cc2ccc(O)cc2)NC(=O)[C@@H]2CCCN2C(=O)[C@@H](Cc2ccccc2)NC(=O)[C@H](C)NC(=O)[C@H](CCCN)NC(=O)[C@H](C(C)C)NC(=O)[C@@H](Cc2ccc(O)cc2)NC(=O)[C@@H]2CCCN2C(=O)[C@@H](Cc2ccccc2)NC(=O)[C@H](C)NC(=O)[C@H](CCCN)NC1=O`, the minimum inhibitory concentration (MIC) against Bacillus subtilis was 100 µg/mL (≈ 72.3 µM); in the data set on Escherichia coli, over 100 µg/mL; against Priestia megaterium it was 100 µg/mL (≈ 72.3 µM); in data set [2], over 100 µg/mL; against Pseudomonas aeruginosa, over 100 µg/mL; against Staphylococcus aureus it was 100 µg/mL (≈ 72.3 µM). Also, the Activity result in data set [1] is listed as “Non-toxic”.

On to `CC(C)C[C@@H]1NC(=O)[C@H](CCCN)NC(=O)[C@H](C(C)C)NC(=O)[C@@H](Cc2ccc(O)cc2)NC(=O)[C@@H]2CCCN2C(=O)[C@@H](C)NC(=O)[C@H](CC(C)C)NC(=O)[C@H](CCCN)NC(=O)[C@H](C(C)C)NC(=O)[C@@H](Cc2ccc(O)cc2)NC(=O)[C@@H]2CCCN2C(=O)[C@@H](C)NC1=O`, for which the MIC (with Bacillus subtilis; in the data set with Escherichia coli; against Priestia megaterium; in data set [2]; with Pseudomonas aeruginosa; against Staphylococcus aureus) was over 100 µg/mL in each case. Besides, the Activity result in data set [1] was “Non-toxic”.

Consider `CC(C)C[C@@H]1NC(=O)[C@H](CCCN)NC(=O)[C@H](C(C)C)NC(=O)[C@@H](Cc2ccc(O)cc2)NC(=O)[C@H](C)NC(=O)[C@@H](Cc2ccccc2)NC(=O)[C@H](CC(C)C)NC(=O)[C@H](CCCN)NC(=O)[C@H](C(C)C)NC(=O)[C@@H](Cc2ccc(O)cc2)NC(=O)[C@H](C)NC(=O)[C@@H](Cc2ccccc2)NC1=O`, for which the minimal inhibitory concentration (MIC) was 12.5 µg/mL (≈ 8.83 µM) in the data set with Bacillus subtilis; over 100 µg/mL against Escherichia coli; 25 µg/mL (≈ 17.7 µM) with Priestia megaterium; 50 µg/mL (≈ 35.3 µM) in data set [2]; over 100 µg/mL in the data set on Pseudomonas aeruginosa; 12.5 µg/mL (≈ 8.83 µM) in the data set on Staphylococcus aureus. In addition, the Activity entry in data set [1] is reported as “Non-toxic”.

In the case of `CC(C)C[C@@H]1NC(=O)[C@H](CCCN)NC(=O)[C@H](CCCCN)NC(=O)[C@@H](Cc2ccc(O)cc2)NC(=O)[C@@H]2CCCN2C(=O)[C@@H](Cc2ccccc2)NC(=O)[C@H](CC(C)C)NC(=O)[C@H](CCCN)NC(=O)[C@H](CCCCN)NC(=O)[C@@H](Cc2ccc(O)cc2)NC(=O)[C@@H]2CCCN2C(=O)[C@@H](Cc2ccccc2)NC1=O`, the MIC (with Bacillus subtilis; in the data set with Escherichia coli; in the data set on Priestia megaterium; in data set [2]; against Pseudomonas aeruginosa; against Staphylococcus aureus) was over 100 µg/mL in each case. Besides, in data set [1], the Activity result was “Non-toxic”.

Turning to `CC(C)C[C@@H]1NC(=O)[C@H](CCCN)NC(=O)[C@H](C(C)C)NC(=O)[C@@H](Cc2ccc(O)cc2)NC(=O)[C@H](CO)NC(=O)[C@@H](Cc2ccccc2)NC(=O)[C@H](CC(C)C)NC(=O)[C@H](CCCN)NC(=O)[C@H](C(C)C)NC(=O)[C@@H](Cc2ccc(O)cc2)NC(=O)[C@H](CO)NC(=O)[C@@H](Cc2ccccc2)NC1=O`, the MIC with Bacillus subtilis was 25 µg/mL (≈ 17.3 µM); in the data set with Escherichia coli, over 100 µg/mL; in the data set with Priestia megaterium, 50 µg/mL (≈ 34.5 µM); in data set [2] it was 50 µg/mL (≈ 34.5 µM); in the data set on Pseudomonas aeruginosa it was over 100 µg/mL; in the data set with Staphylococcus aureus, 12.5 µg/mL (≈ 8.63 µM). In addition, the Activity result in data set [1] is on record as “Non-toxic”.

Take `CC(C)C[C@@H]1NC(=O)[C@H](CCCN)NC(=O)[C@H](C(C)C)NC(=O)[C@@H](Cc2ccc(O)cc2)NC(=O)[C@H](CCCCN)NC(=O)[C@@H](Cc2ccccc2)NC(=O)[C@H](CC(C)C)NC(=O)[C@H](CCCN)NC(=O)[C@H](C(C)C)NC(=O)[C@@H](Cc2ccc(O)cc2)NC(=O)[C@H](CCCCN)NC(=O)[C@@H](Cc2ccccc2)NC1=O`: the MIC against Bacillus subtilis came out at 6.25 µg/mL (≈ 4.09 µM); with Escherichia coli, 25 µg/mL (≈ 16.3 µM); against Priestia megaterium it was 6.25 µg/mL (≈ 4.09 µM); in data set [2] it was 6.25 µg/mL (≈ 4.09 µM); with Pseudomonas aeruginosa, 100 µg/mL (≈ 65.4 µM); against Staphylococcus aureus, 6.25 µg/mL (≈ 4.09 µM). The Activity entry in data set [1] is “Non-toxic”.

With `CC(C)C[C@@H]1NC(=O)[C@H](CCCN)NC(=O)[C@H](C(C)C)NC(=O)[C@@H](Cc2ccc(O)cc2)NC(=O)[C@H](CCCNC(=N)N)NC(=O)[C@@H](Cc2ccccc2)NC(=O)[C@H](CC(C)C)NC(=O)[C@H](CCCN)NC(=O)[C@H](C(C)C)NC(=O)[C@@H](Cc2ccc(O)cc2)NC(=O)[C@H](CCCNC(=N)N)NC(=O)[C@@H](Cc2ccccc2)NC1=O`, the MIC in the data set with Bacillus subtilis was 6.25 µg/mL (≈ 3.94 µM); in the data set on Escherichia coli, 12.5 µg/mL (≈ 7.88 µM); in the data set with Priestia megaterium, 6.25 µg/mL (≈ 3.94 µM); in data set [2], 6.25 µg/mL (≈ 3.94 µM); with Pseudomonas aeruginosa, 50 µg/mL (≈ 31.5 µM); with Staphylococcus aureus, 6.25 µg/mL (≈ 3.94 µM). In addition, in data set [1], the Activity entry is recorded as “Non-toxic”.

For the molecule `CC(C)C[C@@H]1NC(=O)[C@H](CCCN)NC(=O)[C@H](C(C)C)NC(=O)[C@@H](C)NC(=O)[C@@H]2CCCN2C(=O)[C@@H](Cc2ccccc2)NC(=O)[C@H](CC(C)C)NC(=O)[C@H](CCCN)NC(=O)[C@H](C(C)C)NC(=O)[C@@H](C)NC(=O)[C@@H]2CCCN2C(=O)[C@@H](Cc2ccccc2)NC1=O` (cyclo(L[dF]P[dA]V[Orn]L[dF]P[dA]V[Orn])), the MIC in the data set with Bacillus subtilis was 12.5 µg/mL (≈ 9.74 µM); against Escherichia coli it was over 100 µg/mL; against Priestia megaterium, 12.5 µg/mL (≈ 9.74 µM); in data set [2], 25 µg/mL (≈ 19.5 µM); in the data set with Pseudomonas aeruginosa it was over 100 µg/mL; in the data set with Staphylococcus aureus, 12.5 µg/mL (≈ 9.74 µM). Besides, in data set [1], the Activity result was “Non-toxic”.

Turning to `CC(C)C[C@@H]1NC(=O)[C@H](CCCN)NC(=O)[C@H](C(C)C)NC(=O)[C@@H](Cc2ccc(O)cc2)NC(=O)[C@@H]2CCCN2C(=O)[C@@H](Cc2ccccc2)NC(=O)[C@H](CC(C)C)NC(=O)[C@H](CCCN)NC(=O)[C@H](C(C)C)NC(=O)[C@@H](Cc2ccc(O)cc2)NC(=O)[C@@H]2CCCN2C(=O)[C@@H](Cc2ccccc2)NC1=O` [GRATISIN], the MIC came to 6.25 µg/mL (≈ 4.26 µM) in the data set on Bacillus subtilis; 100 µg/mL (≈ 68.1 µM) in the data set on Escherichia coli; 6.25 µg/mL (≈ 4.26 µM) with Priestia megaterium; 12.5 µg/mL (≈ 8.52 µM) in data set [2]; 100 µg/mL (≈ 68.1 µM) against Pseudomonas aeruginosa; 6.25 µg/mL (≈ 4.26 µM) against Staphylococcus aureus. Besides, in data set [1], the Activity entry is given as “Toxic”.
